Mdm2 MdmX PPI: inhibitors of human Mdm2/MdmX interaction | SaOS-2 split-luciferase Mdm2/MdmX complementation, luminescence | inhibition, % at 8 µM | hit rate 3% among 330,000;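 active means inhibition of at least 50% at 8 µM in the primary screen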
Target sequence (O15151 whole entry, looked up): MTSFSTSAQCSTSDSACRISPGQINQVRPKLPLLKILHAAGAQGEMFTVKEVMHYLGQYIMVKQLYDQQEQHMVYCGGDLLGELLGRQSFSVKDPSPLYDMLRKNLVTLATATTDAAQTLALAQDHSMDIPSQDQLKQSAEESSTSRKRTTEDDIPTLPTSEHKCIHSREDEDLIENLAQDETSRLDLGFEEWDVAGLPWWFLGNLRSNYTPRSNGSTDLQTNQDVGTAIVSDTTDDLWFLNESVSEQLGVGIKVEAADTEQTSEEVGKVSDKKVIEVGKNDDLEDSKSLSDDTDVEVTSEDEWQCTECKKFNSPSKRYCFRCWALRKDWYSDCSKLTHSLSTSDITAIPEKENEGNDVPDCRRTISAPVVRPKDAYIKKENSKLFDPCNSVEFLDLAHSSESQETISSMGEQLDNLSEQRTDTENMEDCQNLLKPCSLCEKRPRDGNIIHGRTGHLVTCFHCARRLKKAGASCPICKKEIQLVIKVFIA
Target sequence (Q00987 whole entry, looked up): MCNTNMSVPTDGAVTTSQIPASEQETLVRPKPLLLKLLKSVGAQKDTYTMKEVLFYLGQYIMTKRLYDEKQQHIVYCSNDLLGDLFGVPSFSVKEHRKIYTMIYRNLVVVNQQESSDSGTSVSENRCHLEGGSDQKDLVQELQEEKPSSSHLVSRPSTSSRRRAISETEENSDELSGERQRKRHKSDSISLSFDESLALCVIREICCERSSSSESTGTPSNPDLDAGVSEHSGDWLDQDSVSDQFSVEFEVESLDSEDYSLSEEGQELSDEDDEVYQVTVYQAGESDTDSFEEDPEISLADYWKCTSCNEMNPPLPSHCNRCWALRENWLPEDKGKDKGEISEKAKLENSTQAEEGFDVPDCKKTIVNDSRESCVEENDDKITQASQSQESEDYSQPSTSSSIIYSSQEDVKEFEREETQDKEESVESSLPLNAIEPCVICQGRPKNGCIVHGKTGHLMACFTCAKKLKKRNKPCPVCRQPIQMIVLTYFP
CSC inhib: cancer stem cell inhibition | cancer stem cell-like cells viability, luminescence | inhibition, % at 7.5 µM | hit rate 1.1% among 300,000; in the data active means inhibition above about 75%; inconclusive means no clear call, values can overlap the other calls; tested in HMLE shEcad cells
aSyn 5UTR inh: MLPCN primary screen, SNCA 5' untranslated region; AID 1813; alpha-synuclein 5'UTR reporter, inhibitor activity; hit rate 0.82% among 300,000; inhibition, % (tested at 7.5 µM); in the data active means inhibition above about 60%; inconclusive means no clear call, values can overlap the other calls;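 further: H4 neuroglioblastoma cells stably carrying SNCA 5'UTR luciferase fusion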
T cruzi inh: blocks replication of Trypanosoma cruzi; T. cruzi beta-gal in NIH3T3, luminescence, 90 h; inhibition, % (concentration not given with the values); hit rate 1.4% among 300,000; AID 1885;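 active means mean inhibition across valid replicates above about 55%, limit read from the data; inconclusive means mean below that limit but half or more replicates reach it; inactive means mean below it, under half of replicates reach it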;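 further: signal also drops with host cell toxicity which is not excluded here; higher percent means less beta-gal luminescence so fewer parasites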
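System – NIH/3T3 host cells with β-galactosidase reporter T. cruzi · Doses – single 50 nL compound addition per well in DMSO · Reagent – 5000 T. cruzi trypomastigotes/well · Medium – Low-serum DMEM with 2% FBS · Timing – ≥90 h infection period, 3 h prior cell attachment · Evaluation – parasite load inhibition, % · Technique – GalScreen luminescence, 60 min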
SKKanGAS inh: blocks kanamycin growth of S. pyogenes SKKanGAS strain | BacTiter-Glo, 6 h | inhibition, % at 7.5 µM | hit rate 1.3% among 300,000;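 active means mean replicate score, as percent of positive control median, at least 50; inconclusive means mean below 50 but one replicate at or above 50; inactive means mean and every replicate below 50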;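 further: strain carries kanamycin resistance gene driven by streptokinase promoter and grows in 40 µg/ml kanamycin; loss of luminescence reflects streptokinase promoter inhibition or plain growth inhibition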
Mdm2-MdmX conf: human Mdm2/MdmX binding inhibition, confirmed | hit rate 55% among 10,000 | inhibition, % at 8 µM | AID 489028 | luminescent assay | shares compounds with Mdm2 MdmX PPI; in the data active means inhibition above about 40%
FLuc counter: inhibits full-length luciferase, flagging false Mdm2/MdmX hits | shares compounds with Mdm2 MdmX PPI | SaOS-2 full-length luciferase counterscreen, luminescence | inhibition, % at 8 µM | hit rate 77% among 6,200 | AID 504607;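 active means mean inhibition at 8 µM reaching about 37%, which flags the compound as non-specific, limit read from the data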;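 further: p53-null SaOS-2 cells with luciferase driven by a doxycycline-inducible promoter; compound on cells about two nights before reading with doxycycline added after day one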
A number is an active result. The list is not random: actives were taken first. Their share in the collection is about 5.4%.

What do the screens show for `Fc1ccc(-c2[nH]ncc2CN2CCN(c3ccc(F)cc3)CC2)cc1`?
Mdm2 MdmX PPI: inactive; CSC inhib: inactive; aSyn 5UTR inh: inactive; T cruzi inh: inactive; SKKanGAS inh: inactive

How did COc1ccc(C2/C=C\CN(C(=O)C3CC3)[C@H](Cc3ccccc3)C(=O)N2Cc2ccc(F)cc2)cc1 (stereo not given in full) do in these assays?
Mdm2 MdmX PPI: inactive; CSC inhib: inactive; aSyn 5UTR inh: inactive; T cruzi inh: inactive; SKKanGAS inh: inactive

What do the screens show for `CCCCn1c(=O)[nH]c(=O)c2c1nc(-c1ccc(OC)c(Br)c1)n2CC(C)C`?
Mdm2 MdmX PPI: inactive; CSC inhib: inactive; aSyn 5UTR inh: inactive; T cruzi inh: inactive; SKKanGAS inh: inactive

What do the screens show for `O=C(COC(=O)c1c2c(nc3ccccc13)CCN(Cc1ccccc1)C2)Nc1c(F)cccc1F`?
Mdm2 MdmX PPI: 72; CSC inhib: inactive; aSyn 5UTR inh: inactive; T cruzi inh: inactive; SKKanGAS inh: inactive; Mdm2-MdmX conf: 68; FLuc counter: 76

How did CCOC(=O)N1CCN(S(=O)(=O)c2c(C)nc3sccn3c2=O)CC1 do in these assays?
Mdm2 MdmX PPI: inactive; CSC inhib: inactive; aSyn 5UTR inh: inactive; T cruzi inh: inactive; SKKanGAS inh: inactive

What do the screens show for `Cc1cc(F)ccc1S(=O)(=O)Nc1ccc(C(=O)N2CCCCC2)cc1`?
Mdm2 MdmX PPI: inactive; CSC inhib: inactive

How did c1ccc(Nc2nc(N3CCOCC3)nc(N3CCOCC3)n2)cc1 do in these assays?
Mdm2 MdmX PPI: 56; aSyn 5UTR inh: inactive; T cruzi inh: inactive; SKKanGAS inh: inactive; Mdm2-MdmX conf: inactive

What do the screens show for `Cn1cc(/C=N/NC(=O)c2ccc(C#N)cc2F)c2ccccc21`?
Mdm2 MdmX PPI: inactive; CSC inhib: inactive; aSyn 5UTR inh: inactive; T cruzi inh: inactive; SKKanGAS inh: inactive

Results for COc1cc(-c2cc(C(=O)N(C)Cc3ccccc3)c3ccccc3n2)cc(OC)c1OC ?
Mdm2 MdmX PPI: 62; CSC inhib: inactive; aSyn 5UTR inh: inactive; T cruzi inh: inactive; SKKanGAS inh: inactive; Mdm2-MdmX conf: 46; FLuc counter: 76

What do the screens show for `O=C(Nc1ccc2c(c1)OCO2)c1cc(-c2ccc(O)cc2)on1`?
Mdm2 MdmX PPI: 83.7; CSC inhib: 101.2; aSyn 5UTR inh: inactive; T cruzi inh: 54.9; SKKanGAS inh: inactive; Mdm2-MdmX conf: inactive

Results for CCN(CC)c1ccc(/C=N/NC(=O)CCC(=O)NCc2ccccc2)c(O)c1 ?
Mdm2 MdmX PPI: 71; CSC inhib: 82; aSyn 5UTR inh: inactive; T cruzi inh: inactive; SKKanGAS inh: 56; Mdm2-MdmX conf: 76; FLuc counter: inactive

How did COc1cc(/C=C/C(=O)OCC(=O)NCCc2ccc(S(N)(=O)=O)cc2)ccc1OCC#N do in these assays?
Mdm2 MdmX PPI: inactive

Results for CN1CCC(OC(=O)c2ccco2)CC1 ?
Mdm2 MdmX PPI: inactive; CSC inhib: inactive; aSyn 5UTR inh: inactive; T cruzi inh: inactive; SKKanGAS inh: inactive

Results for CCCCOc1ccc(-c2nnn(CC(=O)NCCc3c[nH]c4ccccc34)n2)cc1 ?
Mdm2 MdmX PPI: inactive; CSC inhib: inactive; aSyn 5UTR inh: inactive; T cruzi inh: inactive; SKKanGAS inh: inactive

How did CC(=O)c1cccc(NC(=O)CNC(=O)c2sc3ccccc3c2Cl)c1 do in these assays?
Mdm2 MdmX PPI: 76.4; CSC inhib: inactive; aSyn 5UTR inh: inactive; T cruzi inh: inactive; SKKanGAS inh: inactive; Mdm2-MdmX conf: 48.2; FLuc counter: 55.5

Results for Cc1cc(C)cc(NC(=S)NCc2ccc3[nH]c4c(c3c2)CCCC4)c1 ?
Mdm2 MdmX PPI: 83; CSC inhib: inactive; aSyn 5UTR inh: inactive; T cruzi inh: inactive; SKKanGAS inh: inactive; Mdm2-MdmX conf: inactive

What do the screens show for `CCN(CC)C(=O)[C@H]1C[C@H](CC(=O)NCc2cccc(C(F)(F)F)c2)C(=O)N2CCc3c([nH]c4cc(-c5ccco5)ccc34)[C@]12C`?
Mdm2 MdmX PPI: 53.2; Mdm2-MdmX conf: inactive

What do the screens show for `CC(C(=O)NC(=O)NC1CCCCC1)N(C)CC(=O)Nc1ccc(F)c(F)c1F` (stereo not given)?
Mdm2 MdmX PPI: inactive; CSC inhib: inactive; aSyn 5UTR inh: inactive; T cruzi inh: inactive; SKKanGAS inh: inactive

What do the screens show for `COc1ccc(NC(=O)CN(C)C(=O)CCc2c[nH]c3ccccc23)cc1`?
Mdm2 MdmX PPI: inactive; CSC inhib: inactive; aSyn 5UTR inh: inactive; T cruzi inh: inactive; SKKanGAS inh: inactive

What do the screens show for `CC1CN(S(=O)(=O)c2ccc(C(=O)Nc3nnc(-c4ccc5c(c4)CCCC5)o3)cc2)CC(C)O1` (stereo not given)?
Mdm2 MdmX PPI: 67; CSC inhib: inactive; aSyn 5UTR inh: 76; T cruzi inh: 61; SKKanGAS inh: 93; Mdm2-MdmX conf: inactive; FLuc counter: 59

How did COc1ccc2nc(NC(=O)CSc3nnc(C)s3)sc2c1 do in these assays?
Mdm2 MdmX PPI: 80; CSC inhib: inactive; aSyn 5UTR inh: inactive; T cruzi inh: inactive; SKKanGAS inh: inactive; Mdm2-MdmX conf: inactive

What do the screens show for `CC1CCN(CC(O)CN2c3ccccc3Sc3ccccc32)CC1` (stereo not given)?
Mdm2 MdmX PPI: 54; CSC inhib: inactive; aSyn 5UTR inh: inactive; T cruzi inh: inactive; SKKanGAS inh: inactive; Mdm2-MdmX conf: inactive

Results for CC(C)(C)OC(=O)[C@H](Cc1ccccc1)NC(=O)c1[nH]cnc1C(=O)N[C@@H](Cc1ccccc1)C(=O)OCc1ccccc1 ?
Mdm2 MdmX PPI: inactive; CSC inhib: inactive; aSyn 5UTR inh: inactive; T cruzi inh: inactive; SKKanGAS inh: inactive

Results for Cc1[nH]c2ccc(CNS(=O)(=O)c3ccc(S(=O)(=O)N4CCOCC4)cc3)cc2c1C ?
Mdm2 MdmX PPI: inactive; CSC inhib: inactive; aSyn 5UTR inh: inactive; T cruzi inh: inactive; SKKanGAS inh: inactive

Results for Cc1ccc(N=c2c([N+](=O)[O-])nn(-c3ccccc3)n2O)c(C)c1 ?
Mdm2 MdmX PPI: inactive; aSyn 5UTR inh: inactive; T cruzi inh: inactive; SKKanGAS inh: inactive

How did O=C(NCCc1c[nH]c2ccccc12)C(=O)NCC(c1ccco1)N1CCN(c2ccccc2)CC1 (stereo not given) do in these assays?
Mdm2 MdmX PPI: inactive; CSC inhib: inactive; aSyn 5UTR inh: inactive; T cruzi inh: inactive; SKKanGAS inh: inactive

How did Cc1cc(/C=C2/C(=O)NN(c3ccccc3)C2=O)c(C)n1-c1cccc(O)c1 do in these assays?
Mdm2 MdmX PPI: 73; CSC inhib: inactive; aSyn 5UTR inh: inactive; T cruzi inh: inactive; SKKanGAS inh: inactive; Mdm2-MdmX conf: 72; FLuc counter: 122

What do the screens show for `CC(=O)n1cc(N(C(=O)CCl)c2ccccc2)c2ccccc21`?
Mdm2 MdmX PPI: 96.6; CSC inhib: inactive; aSyn 5UTR inh: 106.3; T cruzi inh: inactive; SKKanGAS inh: inactive; Mdm2-MdmX conf: 100.1; FLuc counter: 51.5

Results for Cc1ccc(Cn2c(SCC(C)C)nc3c2c(=O)[nH]c(=O)n3C)cc1 ?
Mdm2 MdmX PPI: 60.0; CSC inhib: inactive; aSyn 5UTR inh: inactive; T cruzi inh: inactive; SKKanGAS inh: inactive; Mdm2-MdmX conf: inactive

Compound activity from PubChem BioAssay.
